The source made the active and inactive calls.

The species named for assay [1] is Mus musculus. Kind of assay: Analgesic efficacy is expressed as percentage of that morphine, done on mouse. Type of assay: functional.
Assay [2] has as its system K177 cell line. Kind of assay: Cholinergic interactions was measured with FLIPR device on […] cells and given as EC50. It counts as functional, cell-based. Conditions: Homo sapiens. The gist of the method: (§1)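 Cells were plated on poly(ethylenimine)-coated plates and used about 72 h later. Loading was Fluo-3 AM for 1 h at 37 °C, followed by washes in Hepes-salts buffer, pH 7.4. FLIPR recorded Ca2+ fluorescence over 5 min after agonist addition. Responses were normalized to 100 µM nicotine (100%) and unloaded cells (0%), and EC50 and intrinsic activity were derived from concentration-response curves.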

The test system of assay [3] is TE-671. Briefly: Cholinergic interactions was measured with FLIPR device on TE671 cells and given as Effective dose. It counts as functional, cell-based. Conditions: Homo sapiens. In short, it runs like this: as §1
Assay [4] concerns Mus musculus. Kind of assay: Minimal dose able to induce a statistically significant increase of the pain threshold, done on mouse; sc. It counts as functional. The gist of the method:
(§2)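 Mouse hot plate test (52.5 ± 0.1 °C, 45 s cutoff) after sc dosing, in male Swiss-Webster mice. The value is the lowest dose giving a statistically significant rise in pain threshold. Dunnett's two-tailed test compared treated mice at maximum reaction time with pretest time, P < 0.05.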

Assay [5] deals with Mus musculus. Kind of assay: Maximal nontoxic dose of the compound, done on mouse; sc. It counts as functional. In short, it runs like this:
(§3)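 Male Swiss-Webster mice dosed sc. The value is the highest dose causing no visible behavioural change (tremors, convulsions, hypomotility etc.), so that treated mice could not be told apart from untreated ones. Behaviour was scored by the Irwin method in groups of at least 10 animals.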

For assay [6], the species on record is Mus musculus. Briefly: Analgesic efficacy is expressed as percentage of that epibatidine, done on mouse. Type of assay: functional.
Assay [7] deals with K177 cell line. Kind of assay: Cholinergic interactions was measured with FLIPR device on […] cells and given as Intrinsic activity. Type of assay: functional, Homo sapiens. The gist of the method:
as §1

Assay [8] concerns TE-671. Kind of assay: Cholinergic interactions was measured with FLIPR device on TE671 cells and given as Intrinsic activity. It counts as functional, Homo sapiens. In short, it runs like this: as §1
In assay [9] the test system is IMR-32. Briefly: Cholinergic interactions was measured with FLIPR device on cells of IMR-32 human neuroblastoma clonal line and given as Intrinsic activity. Type of assay: functional. The gist of the method: as §1
Assay [10] deals with IMR-32. Kind of assay: Cholinergic interactions was measured with FLIPR device on IMR-32 cells of human neuroblastoma clonal line, given as effective dose. It counts as functional, cell-based. The gist of the method: as §1
For assay [11], the system named is Mus musculus. Briefly: Licking latency was measured after 45 min treatment (at dose=50 mg/kg) by using mouse hot plate test. It counts as functional. In short, it runs like this: (§4)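 Male Swiss-Webster mice (22-28 g), 23 ± 1 °C, 12-h light/dark cycle, food and water ad libitum. Hot plate at 52.5 ± 0.1 °C with licking latency as read-out and 45 s cutoff. Mice with pre-drug latency below 12 or over 18 s were rejected. Compounds given sc, 5-12 mice per test. Significance was assessed by Dunnett's two-tailed test, P < 0.05.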
(Hot-plate and tail-flick tests time the reaction to a heat stimulus.)

Assay [12] deals with Mus musculus. Kind of assay: MAD: minimal dose able to induce a statistically significant increase of the pain threshold, done on mouse; sc; IA = inactive. It counts as functional, organism-based. In short, it runs like this:
as §2

The test system of assay [13] is Mus musculus. Kind of assay: Licking latency was measured after 15 min treatment (at dose=50 mg/kg) by using mouse hot plate test. Type of assay: functional. In short, it runs like this: as §4
Assay [14] has as its system Mus musculus. Briefly: Licking latency was measured before treatment (at dose=50 mg/kg) by using mouse hot plate test. It counts as functional. The gist of the method: (§5)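 Male Swiss-Webster mice (22-28 g), 23 ± 1 °C, 12-h light/dark cycle. Hot plate at 52.5 ± 0.1 °C. Mice with pre-drug licking latency below 12 s or over 18 s were rejected. Cutoff 45 s. Compound given sc; latency read before dosing and at 15, 30 and 45 min. 5-12 mice per test.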

Assay [15] concerns Mus musculus. Briefly: Licking latency was measured after 30 min treatment (at dose=50 mg/kg) by using mouse hot plate test. Type of assay: functional. In short, it runs like this: as §4
The test system of assay [16] is Mus musculus. Kind of assay: MNTD:Maximal nontoxic dose of the compound, done on mouse; sc. It counts as functional. The gist of the method:
as §3

In assay [17] the test system is Mus musculus. Kind of assay: MAD: minimal dose able to induce a statistically significant increase of the pain threshold, done on mouse; sc; IA= inactive. It counts as functional, organism-based. The gist of the method: as §2
Assay [18] relates to Mus musculus. Kind of assay: Licking latency was measured after 45 min treatment (at dose=20 mg/kg) by using mouse hot plate test. Type of assay: functional. The gist of the method: as §4
The test system of assay [19] is Mus musculus. Briefly: Licking latency was measured before treatment (at dose=20 mg/kg) by using mouse hot plate test. It counts as functional. In short, it runs like this: as §4
Assay [20] has as its system Mus musculus. Briefly: Licking latency was measured after 30 min treatment (at dose=40 mg/kg) by using mouse hot plate test. Type of assay: functional. The gist of the method:
as §4

Assay [21] concerns Mus musculus. Kind of assay: Licking latency was measured after 15 min treatment (at dose=20 mg/kg) by using mouse hot plate test. Type of assay: functional. The gist of the method: as §4
For assay [22], the system named is Mus musculus. Kind of assay: Licking latency was measured after 15 min treatment (at dose=40 mg/kg) by using mouse hot plate test. Type of assay: functional. In short, it runs like this:
as §4

The test system of assay [23] is Mus musculus. Kind of assay: Licking latency was measured before treatment (at dose=40 mg/kg) by using mouse hot plate test. It counts as functional. The gist of the method: as §5
Assay [24] concerns Mus musculus. Kind of assay: Licking latency was measured after 45 min treatment (at dose=40 mg/kg) by using mouse hot plate test. Type of assay: functional. The gist of the method:
as §4

For assay [25], the system named is Mus musculus. Kind of assay: Licking latency was measured after 30 min treatment (at dose=20 mg/kg) by using mouse hot plate test. It counts as functional. The gist of the method:
as §4

Assay [26] has as its system Mus musculus. Kind of assay: Licking latency was measured after 15 min treatment (at dose=5 mg/kg) by using mouse hot plate test. Type of assay: functional. The gist of the method:
as §4

Assay [27] has as its system Mus musculus. Kind of assay: Licking latency was measured before treatment (at dose=5 mg/kg) by using mouse hot plate test. It counts as functional. The gist of the method:
as §5

In assay [28] the test system is Mus musculus. Kind of assay: Licking latency was measured after 45 min treatment (at dose=10 mg/kg) by using mouse hot plate test. It counts as functional. The gist of the method:
as §4

The subject of assay [29] is Mus musculus. Briefly: Licking latency was measured before treatment (at dose=10 mg/kg) by using mouse hot plate test. It counts as functional. The gist of the method: as §4
Assay [30] deals with Mus musculus. Briefly: MAD: minimal dose able to induce a statistically significant increase of the pain threshold, done on mouse; sc. It counts as functional. In short, it runs like this: as §2
Assay [31] has as its system Mus musculus. Kind of assay: Licking latency was measured after 30 min treatment (at dose=10 mg/kg) by using mouse hot plate test. Type of assay: functional. In short, it runs like this:
as §4

Assay [32] has as its system Mus musculus. Briefly: Licking latency was measured after 15 min treatment (at dose=10 mg/kg) by using mouse hot plate test. Type of assay: functional. The gist of the method: as §4
The test system of assay [33] is Mus musculus. Kind of assay: Licking latency was measured after 45 min treatment (at dose=5 mg/kg) by using mouse hot plate test. It counts as functional. The gist of the method: as §4
Assay [34] has as its system Mus musculus. Kind of assay: Licking latency was measured after 30 min treatment (at dose=5 mg/kg) by using mouse hot plate test. Type of assay: functional. In short, it runs like this: as §4

On to `Clc1ccc(C2CC3CC[C@H]2N3)cn1` (some centres not stated) [EPIBATIDINE], for which the Efficacy in the assay listed under Mus musculus [1] worked out at 82%; in the assay filed under Mus musculus [6] it was 100%. Also, the EC50 (in general, the concentration needed to bring the measured effect to its halfway point) was determined as 350 nM in the assay on K177 cell line [2], 1260 nM in the assay with TE-671 [3] and 34 nM with IMR-32 [10]. In the assay with Mus musculus [4], this molecule displayed an MAD of 0.001 mg/kg. Further, in the assay with Mus musculus [5], the MNTD worked out at 0.007 mg/kg. For the same molecule, the Intrinsic activity with K177 cell line [7] was determined as 148.1%; in the assay with TE-671 [8], 79.5%; with IMR-32 [9] it was 145.6%.

On to `Clc1ccc(N2C3CCC2CN(Cc2ccccc2)C3)nn1`, for which the Licking latency in the assay with Mus musculus [11] is on record as 17.6 s; in the assay with Mus musculus [13], 17.2 s; in the assay with Mus musculus [14], 14.8 s; in the assay on Mus musculus [15], 15.3 s. For the same molecule, the MAD result in the assay on Mus musculus [12] is “inactive”. The molecule also showed an MNTD in the assay with Mus musculus [16] of more than 50 mg/kg.

For `CCC(=O)N1C2CCC1CN(c1ccc(Cl)nn1)C2`, the MAD entry in the assay with Mus musculus [17] is “inactive”. Besides, the Licking latency was 18 s in the assay with Mus musculus [18]; 13.8 s with Mus musculus [19]; 16.4 s with Mus musculus [20]; 17.1 s in the assay with Mus musculus [21]; 17 s in the assay with Mus musculus [22]; 14.5 s with Mus musculus [23]. Moreover, the Licking latency came to 18.4 s in the assay with Mus musculus [24] and 15.6 s with Mus musculus [25]. This molecule also came in with an MNTD in the assay on Mus musculus [16] of more than 60 mg/kg.

Regarding `Clc1ccnc(N2CC3CCC(C2)N3)n1`, in the assay listed under Mus musculus [1], the “Analgesic efficacy compared to morphine” value amounted to 60%. Further, the Licking latency in the assay on Mus musculus [26] came out at 20.5 s; in the assay on Mus musculus [27] it was 15 s; with Mus musculus [28], 22.1 s; in the assay on Mus musculus [29], 14.6 s; with Mus musculus [31] it was 21.2 s; in the assay with Mus musculus [32], 26.3 s. Also, the Licking latency in the assay with Mus musculus [33] turned out to be 15.6 s; in the assay with Mus musculus [34], 17.8 s. In the assay with Mus musculus [30], this molecule displayed an MAD of 5 mg/kg. The “Analgesic efficacy compared to epibatidine” value in the assay listed under Mus musculus [6] was 75%. Besides, the MNTD in the assay with Mus musculus [16] is 15 mg/kg.

For `CN1CC[C@]23c4c5ccc(O)c4O[C@H]2[C@@H](O)C=C[C@H]3[C@H]1C5` [MORPHINE], the “Analgesic efficacy compared to morphine” value in the assay listed under Mus musculus [1] amounted to 100%. The molecule further returned an MAD in the assay on Mus musculus [30] of 2 mg/kg. Moreover, the “Analgesic efficacy compared to epibatidine” value in the assay filed under Mus musculus [6] was 122%. Further, the MNTD in the assay with Mus musculus [16] is 20 mg/kg.
